From ChEMBL document CHEMBL1143463, “Potential antitumor agents: flavones and their derivatives from Linaria reflexa Desf” (Bioorg Med Chem Lett, 2005)

Key:
Caco-2 = assay: In vitro inhibitory concentration against human colorectal adenocarcinoma Caco-2 cells in the presence of vinblastine sulfate salt; type: functional, cell-based
In short: (§1)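 Cultured in DMEM with 10% FBS, 1% L-glutamine and 1% penicillin/streptomycin at 37 °C in 5% CO2. After 24 h attachment at 2–5 × 10^4 cells/well, cells were treated 48 h with serial dilutions at final 0.25–50 in DMSO-containing medium, six replicates. Survival measured by SRB staining of TCA-fixed cells at 564 nm against untreated control. IC50 from dose–response curves; three experiments, mean ± SD.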

ACHN = assay: In vitro inhibitory concentration against renal adenocarcinoma cell line (ACHN) in the presence of taxol; type: functional, cell-based; conditions: Homo sapiens
In short: (§2)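 Cell lines grown in RPMI 1640 with 10% FBS, 1% L-glutamine and 1% penicillin/streptomycin at 37 °C in 5% CO2. Seeded at 2–5 × 10^4 cells/well and left 24 h, then exposed 48 h to serial dilutions at final 0.25–50 (DMSO vehicle), six replicates. Cells fixed with cold TCA, stained with SRB, and read at 564 nm. IC50 taken from % inhibition curves, three experiments, mean ± SD.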

COR-L23 = assay: In vitro inhibitory concentration against human carcinoma COR-L23 cells in the presence of vinblastine sulfate salt; type: functional, cell-based; in short: as §2
[1] = In vitro inhibitory concentration against human amelanotic melanoma cell line (C32) in the presence of vinblastine sulfate salt; type: functional; in short: as §2
HepG2 = assay: In vitro inhibitory concentration against human hepatocellular carcinoma HepG-2 cells in the presence of vinblastine sulfate salt; type: functional, cell-based; in short: as §1
MRC5 = assay: In vitro inhibitory concentration against human fetal lung MRC-5 cell line in the presence of vinblastine sulfate salt; type: functional, cell-based; in short: as §1

IC50 (Caco-2) [µM] | IC50 (ACHN) [µM] | IC50 (COR-L23) [µM] | IC50 [1] [µM] | IC50 (HepG2) [µM] | SMILES | IC50 (MRC5) [µM]
> 138 | > 138 | > 138 | > 138 | > 138 | C[C@]12O[C@H]1[C@@H](O)[C@]1(O)C=CO[C@@H](O[C@@H]3O[C@H](CO)[C@@H](O)[C@H](O)[C@H]3O)[C@@H]12 [ANTIRRHINOSIDE] | > 138
– | – | – | 7.02 | – | COc1ccc(-c2cc(=O)c3c(O)c(OC)c(O)cc3o2)cc1 [PECTOLINARIGENIN] | > 159
8.54 | 14 | 6.68 | 11.8 | 16.4 | COc1ccc(-c2cc(=O)c3c(O)c(OC)c(O[C@@H]4OC(CO[C@@H]5OC(C)[C@H](O)[C@H](O)C5OC(C)=O)[C@@H](O)[C@H](O)C4O)cc3o2)cc1 (some centres undefined) [ISOLINARIIN A] | > 75.3
– | – | – | 7.17 | 14.1 | COc1ccc(-c2cc(=O)c3c(O)c(OC)c(O[C@@H]4O[C@H](CO[C@@H]5O[C@@H](C)[C@H](O)[C@@H](O)[C@H]5O)[C@@H](O)[C@H](O)[C@H]4O)cc3o2)cc1 [PECTOLINARIN] | > 80.3
8.01 | 11.2 | 5.17 | 12.6 | 23.2 | COc1ccc(-c2cc(=O)c3c(O)c(OC)c(O[C@@H]4OC(CO[C@@H]5OC(C)[C@H](OC(C)=O)[C@H](O)C5O)[C@@H](O)C(O)[C@@H]4O)cc3o2)cc1 (some centres undefined) | > 75.3
14 | 16.9 | 10.4 | 21.5 | 10.9 | COc1ccc(-c2cc(=O)c3c(O)c(OC)c(O[C@@H]4OC(CO[C@@H]5OC(C)[C@H](O)[C@H](OC(C)=O)C5O)[C@@H](O)[C@H](O)C4O)cc3o2)cc1 (some centres undefined) | > 75.3
